Results: ChEMBL document CHEMBL1138913, “Synthesis, structure analysis, and antitumor activity of 3,6-disubstituted-1,4-dihydro-1,2,4,5-tetrazine derivatives” (2006)

Legend:
Type in all cases: functional
P388 [1] = assay: Antiproliferative activity against mouse P388 cell line at 10 umol/L by MTT method
Procedure, shortened: (§1)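 P-388 and HL-60 cells were tested in vitro by MTT assay over five tenfold concentrations from 10^-4 to 10^-8 mol/L. Each value is the percent inhibition ratio of cancer cell growth at that concentration.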

A549 [2] = assay: Antiproliferative activity against human A549 cell line at 1 umol/L by SRB method
Procedure, shortened: (§2)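 Growth inhibition of A-549 and BEL-7402 cells was measured in vitro by sulforhodamine B (SRB) staining. Compounds were tested across five tenfold concentrations from 10^-4 to 10^-8 mol/L, and each value is reported as the percent inhibition ratio of cell growth at that concentration.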

HL-60 [3] = assay: Antiproliferative activity against human HL60 cell line at 100 umol/L by MTT method; procedure, shortened: as §1
A549 [4] = assay: Antiproliferative activity against human A549 cell line at 0.01 umol/L by SRB method; procedure, shortened: as §2
HL-60 [5] = assay: Antiproliferative activity against human HL60 cell line at 0.1 umol/L by MTT method; procedure, shortened: as §1
HL-60 [6] = assay: Antiproliferative activity against human HL60 cell line at 1 umol/L by MTT method; procedure, shortened: as §1
HL-60 [7] = assay: Antiproliferative activity against human HL60 cell line at 10 umol/L by MTT method; procedure, shortened: as §1
Bel-7402 [8] = assay: Antiproliferative activity against human BEL-7402 cell line at 0.1 umol/L by SRB method; procedure, shortened: as §2
Bel-7402 [9] = assay: Antiproliferative activity against human BEL-7402 cell line at 0.01 umol/L by SRB method; procedure, shortened: as §2
A549 [10] = assay: Antiproliferative activity against human A549 cell line at 0.1 umol/L by SRB method; procedure, shortened: as §2
A549 [11] = assay: Antiproliferative activity against human A549 cell line at 100 umol/L by SRB method; procedure, shortened: as §2
Bel-7402 [12] = assay: Antiproliferative activity against human BEL-7402 cell line at 1 umol/L by SRB method; procedure, shortened: as §2
P388 [13] = assay: Antiproliferative activity against mouse P388 cell line at 1 umol/L by MTT method; procedure, shortened: as §1
P388 [14] = assay: Antiproliferative activity against mouse P388 cell line at 0.1 umol/L by MTT method; procedure, shortened: as §1
P388 [15] = assay: Antiproliferative activity against mouse P388 cell line at 100 umol/L by MTT method; procedure, shortened: as §1
A549 [16] = assay: Antiproliferative activity against human A549 cell line at 10 umol/L by SRB method; procedure, shortened: as §2
Bel-7402 [17] = assay: Antiproliferative activity against human BEL-7402 cell line at 10 umol/L by SRB method; procedure, shortened: as §2
Bel-7402 [18] = assay: Antiproliferative activity against human BEL-7402 cell line at 100 umol/L by SRB method; procedure, shortened: as §2
HL-60 [19] = assay: Antiproliferative activity against human HL60 cell line at 0.01 umol/L by MTT method; procedure, shortened: as §1
P388 [20] = assay: Antiproliferative activity against mouse P388 cell line at 0.01 umol/L by MTT method; procedure, shortened: as §1

SMILES | Activity (P388 [1]) [%] | Activity (A549 [2]) [%] | Activity (HL-60 [3]) [%] | Activity (A549 [4]) [%] | Activity (HL-60 [5]) [%] | Activity (HL-60 [6]) [%] | Activity (HL-60 [7]) [%] | Activity (Bel-7402 [8]) [%] | Activity (Bel-7402 [9]) [%] | Activity (A549 [10]) [%] | Activity (A549 [11]) [%] | Activity (Bel-7402 [12]) [%] | Activity (P388 [13]) [%] | Activity (P388 [14]) [%] | Activity (P388 [15]) [%] | Activity (A549 [16]) [%] | Activity (Bel-7402 [17]) [%] | Activity (Bel-7402 [18]) [%] | Activity (HL-60 [19]) [%] | Activity (P388 [20]) [%]
c1ccc(C2=NNC(c3ccccc3)=NN2)cc1 | 69 | 5.4 | 82.1 | 0 | 2.6 | 2.9 | 16.1 | 0 | 0 | 10.2 | 55.8 | 0 | 0 | 0 | 87.6 | 67.2 | 14.3 | 54 | 17.2 | 0
Clc1ccc(Cc2nnc(Cc3ccc(Cl)cc3)nn2)cc1 | 57.1 | 9.3 | 85.4 | 0 | 21.1 | 13.5 | 22.3 | 0 | 6 | 8.9 | 58.4 | 0 | 13.1 | 1.1 | 65.8 | 29.1 | 0 | 61.2 | 7.6 | 8.7
Cc1cccnc1-c1nnc(-c2ncccc2C)nn1 | 0 | 0 | 94.3 | 0 | 9.1 | 7 | 96.6 | 0 | 2.8 | 0 | 93.5 | 0 | 0 | 0 | 34.9 | 9.8 | 23.8 | 93 | 4.2 | 0
c1ccc(-c2nnc(-c3ccccc3)nn2)cc1 | 0 | 20.3 | 35.1 | 29.7 | 13.9 | 13.9 | 16.4 | 0 | 0 | 27.1 | 60.4 | 0 | 0 | 0 | 15.5 | 9.5 | 7.4 | 41.7 | 0 | 0
FC(F)(F)c1ccc(-c2nnc(-c3ccc(C(F)(F)F)cc3)nn2)cc1 | 2.5 | 33 | 43.7 | 9.7 | 1.4 | 5.8 | 7 | 0 | 0 | 19.5 | 51.5 | 0 | 0 | 0 | 40.2 | 44.4 | 12.6 | 21.3 | 0 | 0
Oc1ccc(Cl)cc1C1=NN=C(c2cc(Cl)ccc2O)NN1 | 0 | 0 |  | 0 |  |  |  |  |  | 0 | 65.3 |  | 0 | 0 | 89 | 80.3 |  |  |  | 0
Clc1ccc(C2=NN=C(c3ccc(Cl)cc3)NN2)cc1 | 51 | 4.7 |  | 7.1 |  |  |  |  |  | 0 | 73.4 |  | 36 | 19.4 | 65.9 | 2 |  |  |  | 4.9
Cc1cccnc1C1=NN=C(c2ncccc2C)NN1 | 0 | 0 | 96.3 | 0 | 2.6 | 2.9 | 13.6 | 0 | 0 | 0 | 2.6 | 0 | 0 | 0 | 0 | 3.6 | 8.3 | 94.9 | 17.2 | 0
Clc1ccc(-c2nnc(-c3ccc(Cl)cc3)nn2)cc1 | 0 | 29 | 66.7 | 16.1 | 4 | 0 | 12.2 | 0 | 3.4 | 19.4 | 52.3 | 0 | 0 | 0 | 0 | 35.1 | 0.1 | 27.4 | 0 | 0
Clc1ccc(CC2=NNC(Cc3ccc(Cl)cc3)=NN2)cc1 | 15.5 | 3 |  | 7.8 |  |  |  |  |  | 10.1 | 64.5 |  | 4.4 | 2.9 | 48.8 | 17.8 |  |  |  | 0
FC(F)(F)c1ccc(C2=NN=C(c3ccc(C(F)(F)F)cc3)NN2)cc1 | 36.9 | 0 |  | 0 |  |  |  |  |  | 0 | 70.3 |  | 15.2 | 13.8 | 47.7 | 22 |  |  |  | 9.1
Oc1ccc(Cl)cc1-c1nnc(-c2cc(Cl)ccc2O)nn1 | 90.7 | 16.4 |  | 0 |  |  |  |  |  | 0 | 7.6 |  | 91.2 | 88 | 92.5 | 62.3 |  |  |  | 82.8
Clc1ccccc1-c1nnc(-c2ccccc2Cl)nn1 [CLOFENTEZINE] | 0 | 5.6 |  | 12.6 |  |  |  |  |  | 14.6 | 8.2 |  | 0 | 0 | 0 | 2.8 |  |  |  | 0
